Results reported in ChEMBL document CHEMBL4364303 (Eur J Med Chem, 2019).

Columns and labels:
Mus musculus [1] = experiment: Antiinflammatory activity in DNFB-induced ICR mouse model of auricle edema assessed as inhibition of ear swelling at 5 mg/kg, ig administered once daily for 6 days followed by 1% DNFB solution applied on right ear measured after 24 hrs relative to untreated control; type: functional; details: po
Outline: (§1)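 Male ICR mice, 18-22 g, randomized by weight, 6 per group. Dosed by intragastric route once daily for 6 days; saline given to normal and model groups. Right ear coated with 10 uL 1% DNFB (DNFB in acetone/olive oil); left ear received acetone/olive oil only. Mice killed 24 h later and both ears weighed. Swelling = right minus left ear weight; inhibition calculated versus model control.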

[2] = target: T1, Prostaglandin G/H synthase 1 (Ovis aries, UniProt P05979); experiment: Inhibition of ovine COX-1 using arachidonic acid as substrate incubated for 5 mins by fluorescence-based assay
T1 sequence (P05979 whole entry): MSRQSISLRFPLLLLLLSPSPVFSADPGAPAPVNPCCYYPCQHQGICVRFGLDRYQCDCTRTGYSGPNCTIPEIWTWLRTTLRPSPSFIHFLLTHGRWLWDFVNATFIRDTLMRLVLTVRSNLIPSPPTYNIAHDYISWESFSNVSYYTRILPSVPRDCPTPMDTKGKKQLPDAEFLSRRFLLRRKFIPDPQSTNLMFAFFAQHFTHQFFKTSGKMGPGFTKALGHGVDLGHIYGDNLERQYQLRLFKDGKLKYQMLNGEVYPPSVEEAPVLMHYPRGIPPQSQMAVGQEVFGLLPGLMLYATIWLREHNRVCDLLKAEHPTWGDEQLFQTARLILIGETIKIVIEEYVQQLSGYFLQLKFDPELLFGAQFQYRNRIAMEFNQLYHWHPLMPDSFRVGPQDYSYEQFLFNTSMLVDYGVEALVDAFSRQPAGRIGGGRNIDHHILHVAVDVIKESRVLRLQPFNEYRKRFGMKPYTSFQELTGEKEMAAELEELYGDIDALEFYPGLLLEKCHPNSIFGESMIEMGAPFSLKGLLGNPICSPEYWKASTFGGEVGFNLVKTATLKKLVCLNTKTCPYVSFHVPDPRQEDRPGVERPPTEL
Outline: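 COX-1 fluorometric inhibitor-screening kit. Assay buffer, COX-1 cofactor and arachidonic acid were combined with test compound and incubated 5 min at 37 °C. Inhibition derived from RFU relative to 100%-activity and blank controls. Run in triplicate; IC50 taken from concentration curves.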

RAW264.7 = experiment: Cytotoxicity against mouse RAW264.7 cells assessed as cell viability up to 50 uM after 24 hrs by MTT assay; type: cell-based; details: raw264.7, 24 h
Outline: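 RAW264.7 cells (ATCC), about 1.0×10^5 cells/ml, were held 2 h in serum-free medium at 37°C, 5% CO2. The supernatant was replaced with RPMI 1640 containing compound at 0, 5, 10, 20, 30, 40 or 50 μM for 24 h. MTT (5 mg/mL stock) was added for the final 4 h. Formazan was dissolved in DMSO and OD570 read. Survival was compared with blank.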

[3] = Inhibition of soyabean 15-LOX preincubated for 5 mins followed by susbtrate addition measured after 10 mins by colorimetric method; design: species or system Glycine max
Outline: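 Soybean lipoxygenase assessed with a commercial lipoxygenase assay kit, following the kit instructions. IC50 values determined.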

Mus musculus [4] = experiment: Antiinflammatory activity in DNFB-induced ICR mouse model of auricle edema assessed as inhibition of ear swelling at 0.5 mg/kg, ig administered once daily for 6 days followed by 1% DNFB solution applied on right ear measured after 24 hrs relative to untreated control; type: functional; details: po; outline: as §1

Structure (SMILES)	inhibition in vivo at 5 mg/kg (Mus musculus [1]) [%]	other results
O=C(c1cc2cc(Cl)ccc2n1Cc1ccc(F)cc1)N1CCN(Cc2ccccc2)CC1	24	–
COc1ccc(CN2CCN(C(=O)c3cc4cc(Cl)ccc4n3Cc3ccc(F)cc3)CC2)cc1	43.1	IC50 [2]: 195 nM; Activity (RAW264.7): Non-Toxic; IC50 [3]: 83.5 nM
Cc1nc(C)c(CN2CCN(C(=O)c3cc4cc(Cl)ccc4n3Cc3ccc(Cl)cc3)CC2)nc1C	64.9	IC50 [2]: 312 nM; IC50 [3]: 339 nM
Cc1cncc(CN2CCN(C(=O)c3cc4cc(Cl)ccc4n3Cc3ccc(F)cc3)CC2)c1	25.4	–
N#Cc1ccc(CN2CCN(C(=O)c3cc4cc(Cl)ccc4n3Cc3ccc(F)cc3)CC2)cc1	35.4	–
Cc1nc(C)c(CN2CCN(C(=O)c3cc4cc(Cl)ccc4n3Cc3ccc(F)cc3)CC2)nc1C	48.3	–
CN1CCN(C(=O)c2cc3cc(Cl)ccc3n2Cc2ccc(F)cc2)CC1	36.7	–
COc1ccc2[nH]cc(CCNC(=O)c3cc4cc(Cl)ccc4n3Cc3ccc(F)cc3)c2c1	50	IC50 [2]: 407 nM; Activity (RAW264.7): Non-Toxic; IC50 [3]: 66.1 nM
O=C(c1cc2cc(Cl)ccc2n1Cc1ccc(Cl)cc1)N1CCN(Cc2ccc(F)cc2)CC1	29.1	–
Cc1cncc(CN2CCN(C(=O)c3cc4cc(Cl)ccc4n3Cc3ccc(Cl)cc3)CC2)c1	29.8	–
O=C(c1cc2cc(Cl)ccc2n1Cc1ccc(F)cc1)N1CCN(Cc2ccc3c(c2)OCO3)CC1	34.2	–
O=C(c1cc2cc(Cl)ccc2n1Cc1ccc(Cl)cc1)N1CCN(Cc2ccc3c(c2)OCO3)CC1	32.9	–
Cc1nc(C)c(CNC2CCN(C(=O)c3cc4cc(Cl)ccc4n3Cc3ccc(F)cc3)C2)nc1C (configuration not stated)	49.4	–
O=C(c1cc2cc(Cl)ccc2n1Cc1ccc(Cl)cc1)N1CCN(Cc2ccc(C(F)(F)F)cc2)CC1	30.4	–
Cc1ccc(CN2CCN(C(=O)c3cc4cc(Cl)ccc4n3Cc3ccc(Cl)cc3)CC2)cc1	39.2	–
COc1ccc2[nH]cc(CCNC(=O)c3cc4cc(Cl)ccc4n3Cc3ccc(Cl)cc3)c2c1	44.3	–
O=C(c1cc2cc(Cl)ccc2n1Cc1ccc(F)cc1)N1CCN(Cc2ccc(C(F)(F)F)cc2)CC1	27.8	–
Cc1nc(C)c(CNC2CCN(C(=O)c3cc4cc(Cl)ccc4n3Cc3ccc(Cl)cc3)C2)nc1C (configuration not stated)	42.5	–
O=C(c1cc2cc(Cl)ccc2n1Cc1ccc(Cl)cc1)N1CCN(Cc2ccc(Cl)cc2)CC1	40.5	IC50 [2]: 361 nM; IC50 [3]: 210 nM
Cc1ccc(CN2CCN(C(=O)c3cc4cc(Cl)ccc4n3Cc3ccc(F)cc3)CC2)cc1	32.9	–
C[C@@H]1C[C@H]2[C@@H]3CCC4=CC(=O)C=C[C@]4(C)[C@@]3(F)[C@@H](O)C[C@]2(C)[C@@]1(O)C(=O)CO [DEXAMETHASONE]	–	inhibition in vivo at 0.5 mg/kg (Mus musculus [4]): 46.8 to 63.8%
CC(c1cc2ccccc2s1)N(O)C(N)=O (configuration not stated) [ZILEUTON]	–	IC50 [3]: 38.9 nM
